Calls of active or inactive are those of the source. No cut-off for these calls is given here.
Experiments:
[1] = Metabolic stability in mouse liver microsomes assessed as compound remaining after 10 mins; assay type: ADME, Microsome; conditions: for remaining at 10 min: liver microsomes, read-out: Stability
Summary of the method: (§1)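 Compound was incubated with human, mouse or rat liver microsomal preparations. Stability is the percent of compound remaining after 10 min.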

[2] = Metabolic stability in rat liver microsomes assessed as compound remaining after 10 mins; assay type: ADME; conditions: read-out: Stability; summary of the method: as §1
[3] = (§2) Metabolic stability in human liver microsomes assessed as compound remaining after 10 mins; assay type: ADME; conditions: liver microsomes, read-out: Stability; summary of the method: as §1
Mus musculus [4] = test: Inhibition of CSF-1-induced c-fos gene expression in mouse spleen at 30 mg/kg, po after 6 hrs; assay type: functional
Summary of the method: (§3)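 In the mouse pharmacodynamic model, compound was given orally. Spleen c-fos mRNA induced by an iv injection of CSF-1 was measured 6 or 8 h after dosing.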

[5] = molecular target: Mast/stem cell growth factor receptor Kit (Homo sapiens, UniProt P10721); test: Inhibition of KIT (unknown origin)
Liver microsome = test: as §2; assay type: ADME; conditions: microsomes, 10 min; summary of the method: as §1
Mus musculus [6] = test: Inhibition of CSF-1-induced c-fos gene expression in mouse spleen at 20 mg/kg, po after 6 hrs; assay type: functional; summary of the method: as §3
[7] = molecular target: T1, Macrophage colony-stimulating factor 1 receptor (Mus musculus, UniProt P09581); test: Inhibition of FMS in mouse BMDM cells; assay type: cell-based
T1 sequence (P09581 whole entry): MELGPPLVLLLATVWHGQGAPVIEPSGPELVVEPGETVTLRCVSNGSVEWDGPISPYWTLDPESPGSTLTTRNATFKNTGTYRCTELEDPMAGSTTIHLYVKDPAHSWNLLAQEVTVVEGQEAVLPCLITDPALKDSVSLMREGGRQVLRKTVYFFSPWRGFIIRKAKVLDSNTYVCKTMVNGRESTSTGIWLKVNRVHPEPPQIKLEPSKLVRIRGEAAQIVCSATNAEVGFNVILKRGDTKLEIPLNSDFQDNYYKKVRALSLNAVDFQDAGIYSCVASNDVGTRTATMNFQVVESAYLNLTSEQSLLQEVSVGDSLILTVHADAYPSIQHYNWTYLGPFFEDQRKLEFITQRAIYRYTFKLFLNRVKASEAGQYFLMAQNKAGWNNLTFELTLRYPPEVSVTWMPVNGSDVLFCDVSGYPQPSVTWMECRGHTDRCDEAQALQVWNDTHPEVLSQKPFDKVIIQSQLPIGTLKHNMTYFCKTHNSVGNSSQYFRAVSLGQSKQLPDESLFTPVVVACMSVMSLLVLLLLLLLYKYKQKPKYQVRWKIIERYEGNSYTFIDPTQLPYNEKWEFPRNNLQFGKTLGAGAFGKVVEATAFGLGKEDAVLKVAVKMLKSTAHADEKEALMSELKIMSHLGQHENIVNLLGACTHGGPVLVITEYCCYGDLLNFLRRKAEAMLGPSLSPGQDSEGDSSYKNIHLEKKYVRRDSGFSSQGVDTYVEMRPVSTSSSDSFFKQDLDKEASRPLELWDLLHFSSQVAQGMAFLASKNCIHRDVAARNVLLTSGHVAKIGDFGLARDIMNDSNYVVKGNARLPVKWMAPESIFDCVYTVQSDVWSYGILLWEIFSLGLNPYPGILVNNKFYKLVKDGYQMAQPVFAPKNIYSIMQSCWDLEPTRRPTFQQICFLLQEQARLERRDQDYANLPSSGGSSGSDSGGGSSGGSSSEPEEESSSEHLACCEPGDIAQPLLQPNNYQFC

[8] = Cmax in Sprague-Dawley rat at 5 mg/kg, po; assay type: ADME, organism-based; set-up: dose 5 mg/kg, route oral; conditions: in vivo
[9] = Systemic clearance in Sprague-Dawley rat at 1 mg/kg, iv; assay type: ADME, organism-based; set-up: dose 1 mg/kg, route intravenous; conditions: in vivo
[10] = Oral bioavailability in Sprague-Dawley rat at 5 mg/kg; assay type: ADME, organism-based; conditions: in vivo
[11] = Terminal half life in Sprague-Dawley rat at 5 mg/kg, po; assay type: ADME, organism-based; set-up: dose 5 mg/kg, route oral; conditions: in vivo, read-out: beta t1/2 (converted)
[12] = Volume of distribution in Sprague-Dawley rat at 1 mg/kg, iv; assay type: ADME, organism-based; set-up: dose 1 mg/kg, route intravenous; conditions: in vivo
[13] = Tmax in Sprague-Dawley rat at 5 mg/kg, po; assay type: ADME, organism-based; set-up: dose 5 mg/kg, route oral; conditions: in vivo
[14] = AUC in Sprague-Dawley rat at 5 mg/kg, po; assay type: ADME, organism-based; set-up: dose 5 mg/kg, route oral; conditions: plasma
Mo7e = test: Selectivity ratio of IC50 for KIT in human Mo7e cells to IC50 for FMS in mouse BMDM cells; assay type: cell-based
Summary of the method: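 Cellular selectivity was calculated as Mo7e IC50 divided by BMDM IC50. Mo7e IC50 came from SCF-dependent proliferation of Mo7e leukemia cells. BMDM IC50 came from proliferation of murine bone marrow-derived macrophages.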

Rattus norvegicus [15] = test: Toxicity in Sprague-Dawley rat assessed as blood reticulocyte level at 40 mg/kg, po bid after 4.5 days; assay type: organism-based; set-up: dose 40 mg/kg, route oral; conditions: in vivo, 108 h
Summary of the method: (§4)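 Female Sprague–Dawley rats (150–200 g) were dosed orally bid for 4 days with vehicle (n = 4) or 10–40 mg/kg (n = 3), as a solution at 6 ml/kg in 20% HPβCD. A final dose was given on day 5 and rats were sacrificed 2 h later. Plasma drug level, body weight versus vehicle controls and blood reticulocytes were assessed.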

[16] = Plasma concentration in Sprague-Dawley rat at 40 mg/kg, po bid administered for 5 days measured 2 hrs post last dose; assay type: ADME, organism-based; set-up: dose 40 mg/kg, route oral; summary of the method: as §4
Rattus norvegicus [17] = test: Toxicity in Sprague-Dawley rat at 40 mg/kg, po bid after 4.5 days; assay type: organism-based; set-up: dose 40 mg/kg, route oral; conditions: in vivo, 108 h; summary of the method: as §4
[18] = Plasma concentration in Sprague-Dawley rat at 10 mg/kg, po bid administered for 5 days measured 2 hrs post last dose; assay type: ADME, organism-based; set-up: dose 10 mg/kg, route oral; summary of the method: as §4
Rattus norvegicus [19] = test: Toxicity in Sprague-Dawley rat assessed as body weight loss at 40 mg/kg, po bid after 4.5 days relative to vehicle-treated control; assay type: organism-based; set-up: dose 40 mg/kg, route oral; conditions: in vivo, 108 h; summary of the method: as §4
Mus musculus [20] = test: Inhibition of CSF-1-induced c-fos gene expression in mouse spleen at 40 mg/kg, po after 6 hrs; assay type: functional; summary of the method: as §3
Rattus norvegicus [21] = test: Antiinflammatory activity in chronic phase of po dosed Lewis rat arthritis model assessed as inhibition of SCW-induced ankle swelling administered as bid for 14 days; assay type: functional, organism-based
Summary of the method: (§5)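 Female Lewis rats (80–100 g) received streptococcal cell wall material ip on day 0. On day 5, rats with a distinct acute-phase joint swelling response were randomized (n = 7/group). Vehicle, 10 or 40 mg/kg was given orally bid from day 10 (start of chronic phase) for 14 days. Ankle and paw swelling were followed.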

Rattus norvegicus [22] = test: Antiinflammatory activity in chronic phase of Lewis rat arthritis model assessed as inhibition of SCW-induced ankle swelling at 10 to 40 mg/kg, po bid administered for 14 days; assay type: functional, organism-based; summary of the method: as §5

Chain of Mast/stem cell growth factor receptor Kit (P10721 whole entry): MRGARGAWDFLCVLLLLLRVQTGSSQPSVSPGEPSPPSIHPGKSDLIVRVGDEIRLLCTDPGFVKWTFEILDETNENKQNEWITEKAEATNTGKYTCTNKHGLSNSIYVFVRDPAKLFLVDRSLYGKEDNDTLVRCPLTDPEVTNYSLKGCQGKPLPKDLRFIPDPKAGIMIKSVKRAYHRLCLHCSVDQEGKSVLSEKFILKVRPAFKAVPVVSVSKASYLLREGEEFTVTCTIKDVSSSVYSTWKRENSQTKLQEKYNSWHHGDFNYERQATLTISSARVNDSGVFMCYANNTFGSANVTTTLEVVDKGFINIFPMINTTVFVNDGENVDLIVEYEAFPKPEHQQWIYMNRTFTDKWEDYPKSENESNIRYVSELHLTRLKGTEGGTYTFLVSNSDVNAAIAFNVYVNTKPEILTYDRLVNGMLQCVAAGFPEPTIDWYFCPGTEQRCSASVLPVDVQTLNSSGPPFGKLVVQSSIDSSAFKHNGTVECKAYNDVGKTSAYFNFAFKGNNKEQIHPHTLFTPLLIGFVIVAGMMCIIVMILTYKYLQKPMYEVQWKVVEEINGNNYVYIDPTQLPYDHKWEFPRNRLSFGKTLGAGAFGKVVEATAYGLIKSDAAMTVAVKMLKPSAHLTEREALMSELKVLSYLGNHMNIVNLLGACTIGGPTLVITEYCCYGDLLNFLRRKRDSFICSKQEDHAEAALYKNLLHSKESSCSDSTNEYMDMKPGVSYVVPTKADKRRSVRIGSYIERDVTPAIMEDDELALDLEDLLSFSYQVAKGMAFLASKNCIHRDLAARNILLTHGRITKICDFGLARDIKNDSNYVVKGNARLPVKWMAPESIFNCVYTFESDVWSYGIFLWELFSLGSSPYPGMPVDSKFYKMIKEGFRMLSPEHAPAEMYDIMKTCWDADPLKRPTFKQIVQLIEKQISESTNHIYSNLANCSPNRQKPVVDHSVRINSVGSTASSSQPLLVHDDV

## CC1(C)CC=C(c2cc(C(C)(C)N3CCS(=O)(=O)CC3)ccc2NC(=O)c2nc(C#N)c[nH]2)CC1
[1]
  remaining at 10 min: 84%
[2]
  remaining at 10 min: 98%
[3]
  remaining at 10 min: 112%
Mus musculus [4]
  inhibition in vivo at 30 mg/kg: 8%
[5]
  IC50: 250 nM

## CCN1CCN(C(C)(C)c2ccc(NC(=O)c3nc(C#N)c[nH]3)c(C3=CCC(C)(C)CC3)c2)CC1
[1]
  remaining at 10 min: 84%
[2]
  remaining at 10 min: 32%
[3]
  remaining at 10 min: 108%
[5]
  IC50: 50 nM

## COCCN1CCN(C(C)(C)c2ccc(NC(=O)c3nc(C#N)c[nH]3)c(C3=CCC(C)(C)CC3)c2)CC1
[1]
  remaining at 10 min: 73%
[2]
  remaining at 10 min: 40%
[3]
  remaining at 10 min: 72%
[5]
  IC50: 210 nM

## CC(=O)N1CCN(C(C)(C)c2ccc(NC(=O)c3nc(C#N)c[nH]3)c(C3=CCC(C)(C)CC3)c2)CC1
Liver microsome
  Stability: ND(Insoluble)
[5]
  IC50: 40 nM

## COCCNC(C)(C)c1ccc(NC(=O)c2nc(C#N)c[nH]2)c(C2=CCC(C)(C)CC2)c1
[1]
  remaining at 10 min: 50%
[2]
  remaining at 10 min: 78%
[3]
  remaining at 10 min: 79%
[5]
  IC50: 42 nM

## COCCNCC(C)(C)c1ccc(NC(=O)c2nc(C#N)c[nH]2)c(C2=CCC(C)(C)CC2)c1
Mus musculus [6]
  inhibition in vivo at 20 mg/kg: 0%
[2]
  remaining at 10 min: 39%
[3]
  remaining at 10 min: 35%
[5]
  IC50: 110 nM

## CC1(C)CC=C(c2cc(C(C)(C)OCCN3CCOCC3)ccc2NC(=O)c2nc(C#N)c[nH]2)CC1
[1]
  remaining at 10 min: 93%
[2]
  remaining at 10 min: 44%
[3]
  remaining at 10 min: 38%
[5]
  IC50: 57 nM

## CC1(C)CC=C(c2cc(C(C)(C)NCCN3CCOCC3)ccc2NC(=O)c2nc(C#N)c[nH]2)CC1
[1]
  remaining at 10 min: 62%
[7]
  IC50: 5.8 nM
[2]
  remaining at 10 min: 90%
[3]
  remaining at 10 min: 82%
Mus musculus [4]
  inhibition in vivo at 30 mg/kg: 14%
[5]
  IC50: 92 nM

## CC1(C)CC=C(c2cc(C(C)(C)N3CCN(CCO)CC3)ccc2NC(=O)c2nc(C#N)c[nH]2)CC1.Cl
[8]
  Cmax: 210 nM
[9]
  clearance: 34 mL/min/kg
[10]
  bioavailability: 31%
[11]
  half-life: 6.5 h
[12]
  Vd: 7.6 L/kg
[13]
  Tmax: 2.8 h
[14]
  AUC: 690 ng·h/mL

## N#Cc1cnc(C(=O)Nc2ccc(CCO)cc2C2=CCCCC2)[nH]1
[1]
  remaining at 10 min: 3%
[7]
  IC50: 40 nM
[2]
  remaining at 10 min: 3%
[3]
  remaining at 10 min: 7%

## CC1(C)CC=C(c2cc(C(C)(C)OCCN3CCCC3)ccc2NC(=O)c2nc(C#N)c[nH]2)CC1
[5]
  IC50: 25 nM

## CC1(C)CC=C(c2cc(C(C)(C)O)ccc2NC(=O)c2nc(C#N)c[nH]2)CC1
[1]; microsomes, 10 min
  Stability: 124%
[7]
  IC50: 25 nM
[2]
  remaining at 10 min: 96%
[3]
  remaining at 10 min: 110%

## CC1(C)CC=C(c2cc(C(C)(C)NCCO)ccc2NC(=O)c2nc(C#N)c[nH]2)CC1
Mo7e
  Ratio IC50: 32
[7]
  IC50: 7.8 nM

## CC1(C)CC=C(c2cc(C(C)(C)N3CCN(CCO)CC3)ccc2NC(=O)c2nc(C#N)c[nH]2)CC1
[1]
  remaining at 10 min: 98%
Rattus norvegicus [15]
  Activity: Non-toxic
[16]
  concentration at 2 h: 5160 nM
Rattus norvegicus [17]
  Activity: Non-toxic
[2]
  remaining at 10 min: 63%
[3]
  remaining at 10 min: 110%
[18]
  concentration at 2 h: 680 nM
Rattus norvegicus [19]
  Activity: Non-toxic

## CN1CCN(C(C)(C)c2ccc(NC(=O)c3ncc(C#N)[nH]3)c(C3=CCC(C)(C)CC3)c2)CC1
[1]
  remaining at 10 min: 110%
[2]
  remaining at 10 min: 16%
[3]
  remaining at 10 min: 103%
Mus musculus [20]
  inhibition in vivo at 40 mg/kg: 0%

## CN(C)CC(=O)N1CCC(c2ccc(NC(=O)c3nc(C#N)c[nH]3)c(C3=CCCCC3)c2)CC1
Mo7e
  Ratio IC50: 15
[2]
  remaining at 10 min: 77%

## CC1(C)CC=C(c2cc(C(C)(C)N3CCN(CCO)CC3)ccc2NC(=O)c2ncc(C#N)[nH]2)CC1
Rattus norvegicus [21]
  Activity: Dose-dependent effect
Rattus norvegicus [22]
  Activity: Active
Mus musculus [20]
  inhibition in vivo at 40 mg/kg: 78%
